This note sets out measurements from ChEMBL document CHEMBL1136812, “Structure-activity relationships of dimethindene derivatives as new M2-selective muscarinic receptor antagonists” (J Med Chem, 2003).

Broadly, the Ki is the equilibrium dissociation constant of an inhibitor or competing ligand from its target. Read a low Ki as tighter binding.

Assay type in all cases: cell-based
Experiment [1] deals with Muscarinic acetylcholine receptor M3 (Homo sapiens, UniProt P20309). The experiment in a line: Binding affinity towards cloned human muscarinic acetylcholine receptor M3 stably expressed in CHO-K1 cells using [3H]N-methylscopolamine.
Sequence of Muscarinic acetylcholine receptor M3 (P20309 whole entry): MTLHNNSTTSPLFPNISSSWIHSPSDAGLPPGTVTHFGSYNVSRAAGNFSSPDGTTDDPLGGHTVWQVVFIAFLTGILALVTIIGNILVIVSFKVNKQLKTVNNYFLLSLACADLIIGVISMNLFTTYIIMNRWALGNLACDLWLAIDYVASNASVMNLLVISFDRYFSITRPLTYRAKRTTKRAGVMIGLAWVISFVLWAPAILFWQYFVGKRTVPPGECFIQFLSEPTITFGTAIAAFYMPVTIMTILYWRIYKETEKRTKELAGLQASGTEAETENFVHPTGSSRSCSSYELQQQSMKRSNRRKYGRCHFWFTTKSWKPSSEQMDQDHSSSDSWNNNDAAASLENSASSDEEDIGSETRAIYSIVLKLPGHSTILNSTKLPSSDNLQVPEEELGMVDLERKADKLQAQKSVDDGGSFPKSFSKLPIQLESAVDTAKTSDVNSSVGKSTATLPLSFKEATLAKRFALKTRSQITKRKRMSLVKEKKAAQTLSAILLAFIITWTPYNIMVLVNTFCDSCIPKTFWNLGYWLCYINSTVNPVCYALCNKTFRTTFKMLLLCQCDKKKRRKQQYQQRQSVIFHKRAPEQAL
Experiment [2] has as its target T1, Muscarinic acetylcholine receptor M4 (Homo sapiens, UniProt P08173).
T1 sequence (P08173 whole entry): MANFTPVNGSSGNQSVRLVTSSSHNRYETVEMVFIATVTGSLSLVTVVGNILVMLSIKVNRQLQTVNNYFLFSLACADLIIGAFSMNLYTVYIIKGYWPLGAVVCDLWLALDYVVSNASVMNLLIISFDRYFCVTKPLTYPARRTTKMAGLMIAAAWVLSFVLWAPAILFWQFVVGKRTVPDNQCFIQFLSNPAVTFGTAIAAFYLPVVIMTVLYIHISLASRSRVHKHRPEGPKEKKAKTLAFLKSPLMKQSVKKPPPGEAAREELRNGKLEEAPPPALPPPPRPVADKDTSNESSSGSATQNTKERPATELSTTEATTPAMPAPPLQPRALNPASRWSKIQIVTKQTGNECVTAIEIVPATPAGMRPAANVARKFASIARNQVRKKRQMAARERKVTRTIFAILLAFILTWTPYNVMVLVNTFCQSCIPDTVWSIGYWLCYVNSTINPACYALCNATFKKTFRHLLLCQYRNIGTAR
Nature of the experiment: Binding affinity towards cloned human muscarinic acetylcholine receptor M4 stably expressed in CHO-K1 cells using [3H]N-methylscopolamine.

In experiment [3] the target is T2, Muscarinic acetylcholine receptor M1 (Homo sapiens, UniProt P11229).
T2 sequence (P11229 whole entry): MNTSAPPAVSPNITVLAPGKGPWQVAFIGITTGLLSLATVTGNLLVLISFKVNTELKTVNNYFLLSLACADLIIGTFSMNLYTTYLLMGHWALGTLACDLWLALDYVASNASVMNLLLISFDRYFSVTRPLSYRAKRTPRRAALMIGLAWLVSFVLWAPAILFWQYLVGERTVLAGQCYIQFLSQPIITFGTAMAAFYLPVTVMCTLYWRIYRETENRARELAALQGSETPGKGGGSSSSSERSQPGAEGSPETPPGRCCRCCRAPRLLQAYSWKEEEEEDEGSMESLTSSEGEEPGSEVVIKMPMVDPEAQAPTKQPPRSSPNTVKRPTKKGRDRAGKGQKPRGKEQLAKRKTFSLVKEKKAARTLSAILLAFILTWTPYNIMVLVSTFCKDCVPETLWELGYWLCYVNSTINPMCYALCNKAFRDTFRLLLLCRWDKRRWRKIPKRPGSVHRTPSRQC
Nature of the experiment: Binding affinity towards cloned human muscarinic acetylcholine receptor M1 stably expressed in CHO-K1 cells using [3H]N-methylscopolamine.

A further experiment addresses Histamine H1 receptor (Homo sapiens, UniProt P35367). Nature of the experiment: Compound was evaluated for binding affinity towards cloned human histamine H1 receptors stably expressed in CHO-K1 cells using [3H]mepyramine. An outline of the steps: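 CHO-K1 membranes with stable human H1 receptor, 18 µg/mL final protein. […] Nonspecific binding with 0.1 mM terfenadine. Filtered and counted. Ki by Cheng-Prusoff. pKi mean ± SD, ≥3 experiments in duplicate.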

Experiment [4] deals with T3, Muscarinic acetylcholine receptor M2 (Homo sapiens, UniProt P08172).
T3 sequence (P08172 whole entry): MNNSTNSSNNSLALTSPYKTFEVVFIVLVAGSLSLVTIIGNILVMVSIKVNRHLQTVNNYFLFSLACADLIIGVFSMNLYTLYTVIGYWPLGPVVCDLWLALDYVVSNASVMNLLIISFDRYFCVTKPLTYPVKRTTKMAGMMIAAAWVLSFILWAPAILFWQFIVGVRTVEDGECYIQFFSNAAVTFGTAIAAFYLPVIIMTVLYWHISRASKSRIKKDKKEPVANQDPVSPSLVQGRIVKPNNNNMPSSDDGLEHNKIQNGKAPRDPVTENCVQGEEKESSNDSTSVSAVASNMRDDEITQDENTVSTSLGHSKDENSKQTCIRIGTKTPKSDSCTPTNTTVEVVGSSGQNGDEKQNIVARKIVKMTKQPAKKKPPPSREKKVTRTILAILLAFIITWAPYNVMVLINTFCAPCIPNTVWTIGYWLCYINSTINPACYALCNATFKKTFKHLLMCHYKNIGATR
The experiment in a line: Binding affinity towards cloned human muscarinic acetylcholine receptor M2 stably expressed in CHO-K1 cells using [3H]N-methylscopolamine.

Experiment [5] addresses T4, Muscarinic acetylcholine receptor M5 (Homo sapiens, UniProt P08912).
T4 sequence (P08912 whole entry): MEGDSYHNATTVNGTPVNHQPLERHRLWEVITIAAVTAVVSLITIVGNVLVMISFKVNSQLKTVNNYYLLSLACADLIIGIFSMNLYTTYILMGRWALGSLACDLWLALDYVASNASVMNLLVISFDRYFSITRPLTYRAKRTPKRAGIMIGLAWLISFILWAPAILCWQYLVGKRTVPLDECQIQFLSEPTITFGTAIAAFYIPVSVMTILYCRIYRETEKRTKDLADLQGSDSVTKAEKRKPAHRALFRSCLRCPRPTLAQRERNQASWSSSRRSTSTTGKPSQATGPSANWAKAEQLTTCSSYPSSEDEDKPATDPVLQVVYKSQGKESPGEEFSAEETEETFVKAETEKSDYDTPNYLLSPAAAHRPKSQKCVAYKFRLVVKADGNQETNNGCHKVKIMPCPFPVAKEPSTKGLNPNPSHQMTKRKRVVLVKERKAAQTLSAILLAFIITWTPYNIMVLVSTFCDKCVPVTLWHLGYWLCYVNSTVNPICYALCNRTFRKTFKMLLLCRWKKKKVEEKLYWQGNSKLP
Nature of the experiment: Binding affinity towards cloned human muscarinic acetylcholine receptor M5 stably expressed in CHO-K1 cells using [3H]N-methylscopolamine.

Sequence of Histamine H1 receptor (P35367 whole entry): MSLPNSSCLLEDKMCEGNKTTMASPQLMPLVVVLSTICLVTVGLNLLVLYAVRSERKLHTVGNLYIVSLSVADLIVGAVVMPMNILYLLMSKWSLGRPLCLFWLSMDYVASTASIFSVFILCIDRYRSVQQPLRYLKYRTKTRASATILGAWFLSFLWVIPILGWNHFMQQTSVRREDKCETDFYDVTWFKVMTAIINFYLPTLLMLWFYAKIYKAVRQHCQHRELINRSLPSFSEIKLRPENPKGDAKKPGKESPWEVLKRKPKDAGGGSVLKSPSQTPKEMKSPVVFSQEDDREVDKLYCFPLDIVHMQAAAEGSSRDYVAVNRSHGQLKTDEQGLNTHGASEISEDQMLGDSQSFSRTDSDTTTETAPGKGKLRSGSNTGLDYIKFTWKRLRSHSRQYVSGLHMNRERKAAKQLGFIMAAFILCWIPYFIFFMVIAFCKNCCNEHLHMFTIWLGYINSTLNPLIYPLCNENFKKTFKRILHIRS

On to `C[C@@H](C1=C(CCN(C)C)Cc2ccccc21)c1ccccn1`, for which the inhibition constant (Ki) was 0.138 µM in experiment [1]; 0.295 µM in experiment [2]; 0.191 µM in experiment [3]; 0.0692 µM at Histamine H1 receptor; 0.0302 µM in experiment [4]; 0.759 µM in experiment [5].

In the case of `CC(C1=C(CCN(C)C)Cc2cc(Cl)ccc21)c1ccccn1` (stereo not drawn), the Ki in experiment [1] is 0.0955 µM; in experiment [2], 0.331 µM; in experiment [3], 0.151 µM; at Histamine H1 receptor, 0.000813 µM; in experiment [4], 0.0331 µM; in experiment [5], 0.724 µM.

For `CC(C1=C(CCN(C)CCF)Cc2ccccc21)c1ccccn1` (stereo not drawn), the inhibitory constant (Ki) in experiment [1] was 0.708 µM; in experiment [2], 0.437 µM; in experiment [3], 0.603 µM; at Histamine H1 receptor, 0.00724 µM; in experiment [4], 0.0324 µM; in experiment [5] it was 2 µM.

Turning to `CC(C1=C(CN(C)C)Cc2ccccc21)c1ccccn1` (stereo not drawn), the Ki in experiment [1] is 0.0316 µM; in experiment [2], 0.0977 µM; in experiment [3] it was 0.0347 µM; on Histamine H1 receptor, 0.0288 µM; in experiment [4], 0.0123 µM; in experiment [5] it was 0.0871 µM.

Take `CC(C1=C(CCN(C(C)C)C(C)C)Cc2ccccc21)c1ccccn1` (stereo in doubt; 19): the inhibition constant (Ki) was 2.24 µM in experiment [1]; 0.741 µM in experiment [2]; 0.741 µM in experiment [3]; 0.0251 µM in experiment [4]; 2.19 µM in experiment [5].

For the molecule `CC(C1=C(CCN(C(C)C)C(C)C)Cc2ccccc21)c1ccccn1` (stereo in doubt; (+)-19), the Ki in experiment [1] is 20.9 µM; in experiment [2], 5.5 µM; in experiment [3] it was 5.89 µM; on Histamine H1 receptor, 0.219 µM; in experiment [4] it was 0.575 µM; in experiment [5], 5.13 µM.

`CC(C1=C(CCN(C(C)C)C(C)C)Cc2ccccc21)c1ccccn1` (stereo in doubt; (-)-19): the inhibitory constant (Ki) was 4.07 µM in experiment [1]; 1.78 µM in experiment [2]; 1.55 µM in experiment [3]; 2.45 µM at Histamine H1 receptor; 0.0427 µM in experiment [4]; 11.7 µM in experiment [5].

For `C[C@H](C1=C(CCN(C)C)Cc2ccccc21)c1ccccn1` [(S)-(+)-DIMETHINDENE], the inhibition constant Ki was 3.39 µM in experiment [1]; 3.89 µM in experiment [2]; 1.86 µM in experiment [3]; 0.000437 µM on Histamine H1 receptor; 1.23 µM in experiment [4]; 2.69 µM in experiment [5].

On to `CC(C1=C(CCN(C)C)Cc2ccccc21)c1ccccn1` (stereo not drawn) [DIMETHINDENE], for which the affinity at Histamine H1 receptor, expressed as Ki, was 0.000692 µM.
